Reference: ChEMBL document CHEMBL5058577, “EUbOPEN Chemogenomics Library 2 (Multiplex)” (2022)

Test system: HEK-293T
Assay: Multiplex assay against HEK293T
Assay type: toxicity, cell-based
Settings: human
In short: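 Live cells were stained at seeding with Hoechst33342, BioTracker Green Microtubule Cytoskeleton Dye, MitoTracker Red and Annexin V Alexa Fluor 680. Following compound addition, they were imaged on a CQ1 microscope at 37°C and 5% CO2 and gated by CellPathfinder machine learning into Hoechst high-intensity objects or normal cells, with normal cells split into healthy, pyknosed or fragmented nuclei and pyknosed cells into mitotic or apoptotic. Tubulin, mitochondrial-mass and membrane-permeability phenotypes are per cents of healthy-nucleus cells.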

[1] = 12 h, 1 µM, compound concentration 1 uM, replicate 1
[2] = 12 h, 1 µM, compound concentration 1 uM, replicate 2
[3] = 12 h, 10 µM, compound concentration 10 uM, replicate 1
[4] = 12 h, 10 µM, compound concentration 10 uM, replicate 2
[5] = 24 h, 1 µM, compound concentration 1 uM, replicate 1
[6] = 24 h, 1 µM, compound concentration 1 uM, replicate 2
[7] = 24 h, 10 µM, compound concentration 10 uM, replicate 1
[8] = 24 h, 10 µM, compound concentration 10 uM, replicate 2
[9] = 48 h, 1 µM, compound concentration 1 uM, replicate 1
[10] = 48 h, 1 µM, compound concentration 1 uM, replicate 2
[11] = 48 h, 10 µM, compound concentration 10 uM, replicate 1
[12] = 48 h, 10 µM, compound concentration 10 uM, replicate 2

SMILES: Cn1cc(C(=O)OCC2CCN(CCNS(C)(=O)=O)CC2)c2ccccc21
- Population Apoptotic (%) [1]: 39%
- Population Fragmented Nuclei (%) [1]: 5%
- Population Healthy Nuclei (%) [1]: 83%
- Population Hoechst High Intensity Objects (%) [1]: 7%
- Population Membrane Permeable-Phenotype (%) [1]: 0%
- Population Mitochondria Different-Phenotype (%) [1]: 35%
- Population Mitotic Cells (%) [1]: 60%
- Population Normal (%) [1]: 92%
- Population Pyknosed Nuclei (%) [1]: 10%
- Population Tubulin-Different-Phenotype (%) [1]: 22%
- Total Cell Count [1]: 466
- Population Apoptotic (%) [2]: 56%
- Population Fragmented Nuclei (%) [2]: 9%
- Population Healthy Nuclei (%) [2]: 76%
- Population Hoechst High Intensity Objects (%) [2]: 8%
- Population Mitochondria Different-Phenotype (%) [2]: 62%
- Population Mitotic Cells (%) [2]: 43%
- Population Normal (%) [2]: 91%
- Population Pyknosed Nuclei (%) [2]: 14%
- Population Tubulin-Different-Phenotype (%) [2]: 28%
- Total Cell Count [2]: 248
- Population Apoptotic (%) [3]: 47%
- Population Fragmented Nuclei (%) [3]: 10%
- Population Healthy Nuclei (%) [3]: 73%
- Population Hoechst High Intensity Objects (%) [3]: 6%
- Population Membrane Permeable-Phenotype (%) [3]: 0%
- Population Mitochondria Different-Phenotype (%) [3]: 55%
- Population Mitotic Cells (%) [3]: 52%
- Population Normal (%) [3]: 93%
- Population Pyknosed Nuclei (%) [3]: 15%
- Population Tubulin-Different-Phenotype (%) [3]: 53%
- Total Cell Count [3]: 479
- Population Apoptotic (%) [4]: 43%
- Population Healthy Nuclei (%) [4]: 71%
- Population Hoechst High Intensity Objects (%) [4]: 10%
- Population Mitochondria Different-Phenotype (%) [4]: 73%
- Population Mitotic Cells (%) [4]: 56%
- Population Normal (%) [4]: 89%
- Population Pyknosed Nuclei (%) [4]: 18%
- Population Tubulin-Different-Phenotype (%) [4]: 47%
- Total Cell Count [4]: 393
- Population Apoptotic (%) [5]: 29%
- Population Fragmented Nuclei (%) [5]: 6%
- Population Healthy Nuclei (%) [5]: 82%
- Population Hoechst High Intensity Objects (%) [5]: 4%
- Population Membrane Permeable-Phenotype (%) [5]: 1%
- Population Mitochondria Different-Phenotype (%) [5]: 21%
- Population Mitotic Cells (%) [5]: 70%
- Population Normal (%) [5]: 95%
- Population Pyknosed Nuclei (%) [5]: 10%
- Population Tubulin-Different-Phenotype (%) [5]: 16%
- Total Cell Count [5]: 650
- Population Apoptotic (%) [6]: 48%
- Population Fragmented Nuclei (%) [6]: 12%
- Population Healthy Nuclei (%) [6]: 76%
- Population Hoechst High Intensity Objects (%) [6]: 5%
- Population Membrane Permeable-Phenotype (%) [6]: 0%
- Population Mitochondria Different-Phenotype (%) [6]: 42%
- Population Mitotic Cells (%) [6]: 51%
- Population Normal (%) [6]: 94%
- Population Tubulin-Different-Phenotype (%) [6]: 17%
- Total Cell Count [6]: 283
- Population Apoptotic (%) [7]: 35%
- Population Fragmented Nuclei (%) [7]: 11%
- Population Healthy Nuclei (%) [7]: 74%
- Population Hoechst High Intensity Objects (%) [7]: 5%
- Population Membrane Permeable-Phenotype (%) [7]: 1%
- Population Mitochondria Different-Phenotype (%) [7]: 43%
- Population Mitotic Cells (%) [7]: 64%
- Population Normal (%) [7]: 94%
- Population Pyknosed Nuclei (%) [7]: 13%
- Population Tubulin-Different-Phenotype (%) [7]: 50%
- Total Cell Count [7]: 587
- Population Apoptotic (%) [8]: 48%
- Population Fragmented Nuclei (%) [8]: 10%
- Population Healthy Nuclei (%) [8]: 79%
- Population Hoechst High Intensity Objects (%) [8]: 6%
- Population Membrane Permeable-Phenotype (%) [8]: 0%
- Population Mitochondria Different-Phenotype (%) [8]: 56%
- Population Mitotic Cells (%) [8]: 51%
- Population Normal (%) [8]: 93%
- Population Pyknosed Nuclei (%) [8]: 9%
- Population Tubulin-Different-Phenotype (%) [8]: 37%
- Total Cell Count [8]: 491
- Population Apoptotic (%) [9]: 25%
- Population Fragmented Nuclei (%) [9]: 12%
- Population Healthy Nuclei (%) [9]: 78%
- Population Hoechst High Intensity Objects (%) [9]: 3%
- Population Membrane Permeable-Phenotype (%) [9]: 1%
- Population Mitochondria Different-Phenotype (%) [9]: 12%
- Population Mitotic Cells (%) [9]: 74%
- Population Normal (%) [9]: 96%
- Population Pyknosed Nuclei (%) [9]: 8%
- Population Tubulin-Different-Phenotype (%) [9]: 10%
- Total Cell Count [9]: 1090
- Population Apoptotic (%) [10]: 44%
- Population Fragmented Nuclei (%) [10]: 11%
- Population Healthy Nuclei (%) [10]: 82%
- Population Hoechst High Intensity Objects (%) [10]: 4%
- Population Membrane Permeable-Phenotype (%) [10]: 3%
- Population Mitochondria Different-Phenotype (%) [10]: 23%
- Population Mitotic Cells (%) [10]: 55%
- Population Normal (%) [10]: 95%
- Population Pyknosed Nuclei (%) [10]: 6%
- Population Tubulin-Different-Phenotype (%) [10]: 11%
- Total Cell Count [10]: 490
- Population Apoptotic (%) [11]: 38%
- Population Fragmented Nuclei (%) [11]: 16%
- Population Healthy Nuclei (%) [11]: 77%
- Population Hoechst High Intensity Objects (%) [11]: 6%
- Population Membrane Permeable-Phenotype (%) [11]: 1%
- Population Mitochondria Different-Phenotype (%) [11]: 31%
- Population Mitotic Cells (%) [11]: 61%
- Population Normal (%) [11]: 93%
- Population Pyknosed Nuclei (%) [11]: 6%
- Population Tubulin-Different-Phenotype (%) [11]: 28%
- Total Cell Count [11]: 883
- Population Fragmented Nuclei (%) [12]: 13%
- Population Healthy Nuclei (%) [12]: 79%
- Population Hoechst High Intensity Objects (%) [12]: 4%
- Population Membrane Permeable-Phenotype (%) [12]: 0%
- Population Mitochondria Different-Phenotype (%) [12]: 37%
- Population Normal (%) [12]: 95%
- Population Tubulin-Different-Phenotype (%) [12]: 26%
- Total Cell Count [12]: 758

SMILES: CCn1c(-c2nc3cc(C(=O)N4CCCC(N)C4)ccc3n2C)cc2ccccc21.Cl (configuration not stated)
- Population Apoptotic (%) [1]: 54%
- Population Fragmented Nuclei (%) [1]: 9%
- Population Healthy Nuclei (%) [1]: 77%
- Population Hoechst High Intensity Objects (%) [1]: 7%
- Population Membrane Permeable-Phenotype (%) [1]: 0%
- Population Mitochondria Different-Phenotype (%) [1]: 52%
- Population Mitotic Cells (%) [1]: 45%
- Population Normal (%) [1]: 92%
- Population Pyknosed Nuclei (%) [1]: 13%
- Population Tubulin-Different-Phenotype (%) [1]: 33%
- Total Cell Count [1]: 351
- Population Apoptotic (%) [2]: 47%
- Population Fragmented Nuclei (%) [2]: 5%
- Population Healthy Nuclei (%) [2]: 81%
- Population Hoechst High Intensity Objects (%) [2]: 6%
- Population Mitochondria Different-Phenotype (%) [2]: 69%
- Population Mitotic Cells (%) [2]: 52%
- Population Normal (%) [2]: 93%
- Population Tubulin-Different-Phenotype (%) [2]: 20%
- Total Cell Count [2]: 312
- Population Apoptotic (%) [3]: 53%
- Population Fragmented Nuclei (%) [3]: 8%
- Population Healthy Nuclei (%) [3]: 74%
- Population Hoechst High Intensity Objects (%) [3]: 11%
- Population Membrane Permeable-Phenotype (%) [3]: 0%
- Population Mitochondria Different-Phenotype (%) [3]: 85%
- Population Mitotic Cells (%) [3]: 46%
- Population Normal (%) [3]: 88%
- Population Pyknosed Nuclei (%) [3]: 17%
- Population Tubulin-Different-Phenotype (%) [3]: 75%
- Total Cell Count [3]: 406
- Population Fragmented Nuclei (%) [4]: 6%
- Population Healthy Nuclei (%) [4]: 78%
- Population Hoechst High Intensity Objects (%) [4]: 8%
- Population Normal (%) [4]: 91%
- Population Pyknosed Nuclei (%) [4]: 15%
- Population Tubulin-Different-Phenotype (%) [4]: 64%
- Total Cell Count [4]: 398
- Population Apoptotic (%) [5]: 35%
- Population Fragmented Nuclei (%) [5]: 9%
- Population Healthy Nuclei (%) [5]: 80%
- Population Hoechst High Intensity Objects (%) [5]: 6%
- Population Membrane Permeable-Phenotype (%) [5]: 0%
- Population Mitochondria Different-Phenotype (%) [5]: 37%
- Population Mitotic Cells (%) [5]: 64%
- Population Normal (%) [5]: 93%
- Population Pyknosed Nuclei (%) [5]: 10%
- Population Tubulin-Different-Phenotype (%) [5]: 22%
- Total Cell Count [5]: 459
- Population Apoptotic (%) [6]: 39%
- Population Healthy Nuclei (%) [6]: 79%
- Population Hoechst High Intensity Objects (%) [6]: 4%
- Population Mitochondria Different-Phenotype (%) [6]: 49%
- Population Mitotic Cells (%) [6]: 60%
- Population Normal (%) [6]: 95%
- Population Pyknosed Nuclei (%) [6]: 11%
- Population Tubulin-Different-Phenotype (%) [6]: 14%
- Total Cell Count [6]: 383
- Population Apoptotic (%) [7]: 51%
- Population Fragmented Nuclei (%) [7]: 11%
- Population Healthy Nuclei (%) [7]: 70%
- Population Hoechst High Intensity Objects (%) [7]: 12%
- Population Membrane Permeable-Phenotype (%) [7]: 1%
- Population Mitochondria Different-Phenotype (%) [7]: 72%
- Population Mitotic Cells (%) [7]: 48%
- Population Normal (%) [7]: 87%
- Population Pyknosed Nuclei (%) [7]: 18%
- Population Tubulin-Different-Phenotype (%) [7]: 64%
- Total Cell Count [7]: 449
- Population Apoptotic (%) [8]: 40%
- Population Fragmented Nuclei (%) [8]: 8%
- Population Healthy Nuclei (%) [8]: 78%
- Population Hoechst High Intensity Objects (%) [8]: 9%
- Population Membrane Permeable-Phenotype (%) [8]: 0%
- Population Mitochondria Different-Phenotype (%) [8]: 83%
- Population Mitotic Cells (%) [8]: 59%
- Population Normal (%) [8]: 90%
- Population Pyknosed Nuclei (%) [8]: 13%
- Population Tubulin-Different-Phenotype (%) [8]: 58%
- Total Cell Count [8]: 471
- Population Apoptotic (%) [9]: 20%
- Population Fragmented Nuclei (%) [9]: 12%
- Population Healthy Nuclei (%) [9]: 79%
- Population Hoechst High Intensity Objects (%) [9]: 5%
- Population Membrane Permeable-Phenotype (%) [9]: 1%
- Population Mitochondria Different-Phenotype (%) [9]: 28%
- Population Mitotic Cells (%) [9]: 79%
- Population Normal (%) [9]: 94%
- Population Pyknosed Nuclei (%) [9]: 8%
- Population Tubulin-Different-Phenotype (%) [9]: 17%
- Total Cell Count [9]: 771
- Population Apoptotic (%) [10]: 14%
- Population Fragmented Nuclei (%) [10]: 13%
- Population Healthy Nuclei (%) [10]: 81%
- Population Hoechst High Intensity Objects (%) [10]: 4%
- Population Membrane Permeable-Phenotype (%) [10]: 0%
- Population Mitochondria Different-Phenotype (%) [10]: 30%
- Population Mitotic Cells (%) [10]: 85%
- Population Normal (%) [10]: 95%
- Population Pyknosed Nuclei (%) [10]: 5%
- Population Tubulin-Different-Phenotype (%) [10]: 11%
- Total Cell Count [10]: 640
- Population Apoptotic (%) [11]: 50%
- Population Fragmented Nuclei (%) [11]: 14%
- Population Healthy Nuclei (%) [11]: 73%
- Population Hoechst High Intensity Objects (%) [11]: 15%
- Population Membrane Permeable-Phenotype (%) [11]: 0%
- Population Mitochondria Different-Phenotype (%) [11]: 65%
- Population Mitotic Cells (%) [11]: 49%
- Population Normal (%) [11]: 84%
- Population Pyknosed Nuclei (%) [11]: 12%
- Population Tubulin-Different-Phenotype (%) [11]: 63%
- Total Cell Count [11]: 605
- Population Apoptotic (%) [12]: 52%
- Population Fragmented Nuclei (%) [12]: 10%
- Population Healthy Nuclei (%) [12]: 79%
- Population Hoechst High Intensity Objects (%) [12]: 8%
- Population Mitochondria Different-Phenotype (%) [12]: 71%
- Population Mitotic Cells (%) [12]: 47%
- Population Normal (%) [12]: 91%
- Population Pyknosed Nuclei (%) [12]: 9%
- Total Cell Count [12]: 613
